Sampled rows, rich in hits. Any-hit rate of the full collection: about 1.9%.
SR-BI uptake up – activators of SR-BI mediated HDL lipid uptake. 0.096% of 320,000 active. CHO ldlA[mSR-BI] cells, DiI-HDL uptake fluorescence, 3 h; 100 = double the neutral-control signal. activation, % at 12.5 µM. AID 504775;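 active means mean replicate activation of at least 60% and every replicate at or above 60%; inconclusive means mean or all-replicate condition met, but not both; inactive means mean below 60% and not all replicates reaching 60%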;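 further: 0% = median plate neutral-control signal and 100% = twice that signal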
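Assay system: LDL receptor-deficient CHO ldlA cells overexpressing murine SR-BI / Medium: BSA-supplemented, HEPES-buffered Ham's F12, pH 7.4 / Probe or stimulus: DiI-labelled HDL at 10 µg/mL final / Timing: compound with DiI-HDL co-incubation, 3 h at 37 °C / Technique: bottom-read cell fluorescence after medium removal, ex 550/em 595 nm / Measure: HDL uptake via cellular fluorescence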
SR-BI DiI inh – inhibitors of mouse SR-BI mediated HDL lipid uptake; Q61009; ldlA[mSR-BI] CHO cells, DiI-HDL uptake fluorescence, 3 h; inhibition, % at 12.5 µM; 0.96% of 320,000 active; AID 488896;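 active means mean replicate inhibition of at least 70% and a set share of replicates each scoring 70 or more; inconclusive means meets just one of the two criteria; inactive means fails both criteria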;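 further: 0% = median of neutral control wells and 100% = median of positive control wells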
Target sequence (Q61009 whole entry, looked up): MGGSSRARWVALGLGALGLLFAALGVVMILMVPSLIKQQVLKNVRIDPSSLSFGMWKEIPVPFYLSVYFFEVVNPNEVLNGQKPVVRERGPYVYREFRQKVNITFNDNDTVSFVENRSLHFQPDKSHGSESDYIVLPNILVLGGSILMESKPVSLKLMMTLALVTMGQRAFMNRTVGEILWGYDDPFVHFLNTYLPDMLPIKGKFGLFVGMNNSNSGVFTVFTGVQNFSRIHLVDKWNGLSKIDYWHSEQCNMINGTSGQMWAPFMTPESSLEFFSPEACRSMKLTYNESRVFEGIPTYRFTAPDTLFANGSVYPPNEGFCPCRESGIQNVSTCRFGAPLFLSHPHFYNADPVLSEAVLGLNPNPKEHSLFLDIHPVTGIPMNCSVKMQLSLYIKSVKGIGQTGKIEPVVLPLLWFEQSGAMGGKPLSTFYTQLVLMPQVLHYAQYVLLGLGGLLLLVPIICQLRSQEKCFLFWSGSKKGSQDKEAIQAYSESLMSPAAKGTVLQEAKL
Env fusion inh – blocks HIV Env-driven cell-cell fusion. HeLa-JRFL Env/CEM21 cell fusion, luciferase. inhibition, % at 12.3 µM. 1.1% of 360,000 active. AID 651610;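 active means mean replicate inhibition score of at least 50 and every replicate individually at or above 50; inconclusive means only one of the two criteria met; inactive means mean below 50 and not all replicates reaching 50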;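 further: 0% = plate neutral controls and 100% = maraviroc near 300 nM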
Glyco luc inh – blocks N-linked glycosylation in D54 reporter cells; D54 ERlucT glycosylation luciferase reporter, 24 h; percent of 100 nM tunicamycin response; reporter increase, % at 12.5 µM; 0.23% of 360,000 active; AID 588692;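 active means mean luciferase reporter signal, scaled so untreated is 0 and the glycosylation-blocking control 100, at or above a set limit in every replicate; inconclusive means mean reaches the limit but not every replicate does; inactive means mean below the limit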;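 further: luciferase carries N-glycosylation sites so blocking glycosylation raises the light; 0% = median of neutral control wells and 100% = median of 100 nM tunicamycin wells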
Rtt109 Vps75 – C. albicans Rtt109 histone acetyltransferase inhibition; Q5AAJ8; inhibition, % at 34.9 µM; purified Rtt109/Vps75, ThioGlo CoA-SH fluorescence, 4 h; 0.16% of 330,000 active;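 active means inhibition of at least 50% in every replicate; inconclusive means best replicate reaches 50% inhibition but some replicates fall short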
PglD DTNB – inhibitors of Campylobacter jejuni PglD acetyltransferase. 0.098% of 360,000 active. purified PglD enzyme, DTNB colorimetric CoA detection. inhibition, % at 12.5 µM; in the data active means inhibition above about 16%, passing the limit was not always enough; inconclusive means no clear call, values can overlap the other calls
The depositor's hits bear a star; ? = inconclusive; / = no result shown; ! = a repeat was not active; [ ] = remark or other dose.

SMILES	SR-BI uptake up	SR-BI DiI inh	Env fusion inh	Glyco luc inh	Rtt109 Vps75	PglD DTNB
C[C@H]1CN([C@@H](C)CO)C(=O)c2cccc(NC(=O)Nc3ccccc3)c2O[C@H]1CN(C)C	/	/	-15[16.7 µM]	/	/	19*
COc1ccc(CCNC(=O)c2cc([N+](=O)[O-])cc([N+](=O)[O-])c2)cc1OC	-73	73*	5	2	-14	-5
COc1ccc([C@H]2/C=C\CN(C(=O)C3CC3)[C@@H](C)C(=O)N2Cc2ccc(F)cc2)cc1	17	-17	70*	0	3	0
C[C@@H]1CN([C@H](C)CO)C(=O)Cc2cc(NC(=O)CCN3CCOCC3)ccc2O[C@H]1CN(C)C(=O)Nc1ccc(F)cc1	/	/	-18[16.7 µM]	/	/	-2
Cc1ccccc1C(=O)N/N=C/c1ccc([N+](=O)[O-])s1	4	-4	/	7	4	3
C[C@H](CO)N1C[C@H](C)[C@H](CN(C)S(=O)(=O)c2cn(C)cn2)Oc2ccc(NC(=O)Nc3ccc(C(F)(F)F)cc3)cc2CC1=O	2	-2	-134	60*	2	-1
CC1CCN(C2=C(NS(=O)(=O)c3ccccc3)C(=O)c3ccccc3C2=O)CC1	/	/	22	5	5	/
Cc1ccc2c(c1)c1c3n2CCN(CCC#N)C3CCC1 (centres undefined)	/	/	72*	1	/	-4
CC(NC(=O)CCn1ccc2cc(S(=O)(=O)N3CCCC3)ccc21)c1ccccc1 (centres undefined)	-22	22	57*	0	0	3
C[C@H]1CN([C@@H](C)CO)S(=O)(=O)c2ccc(/C=C/c3ccccc3)cc2O[C@@H]1CN(C)Cc1cncnc1	/	/	16[16.7 µM]	/	/	1
C[C@@H]1CCCCO[C@@H](CN(C)C(=O)c2ccccc2)[C@@H](C)CN([C@@H](C)CO)C(=O)c2cc(NC(=O)Cc3ccccc3)ccc2O1	/	/	-48[16.7 µM]	/	/	-7
CCOc1nc(Nc2ccc(F)cc2)nc(N2CCN(c3ccc(OC)cc3)CC2)n1	-55	55	/	-2	-3	1
Cc1ccc(/C=N/Nc2nncc(-c3ccccc3)n2)o1	-9	9	1	5	0	/
CC(=O)N(C)C[C@@H]1Oc2cc(C3=CCCCC3)ccc2S(=O)(=O)N([C@H](C)CO)C[C@@H]1C	/	/	6[16.7 µM]	/	/	/
C[C@@H]1CN([C@H](C)CO)C(=O)c2cc(-c3ccccc3)cnc2O[C@H]1CN(C)C(=O)C1CCCCC1	/	/	3[16.7 µM]	/	/	-2
CCN(CC)S(=O)(=O)c1cc(NC(=O)CCNC(=O)c2ccco2)ccc1C	/	/	59*	2	-7	-5
C[C@H](CO)N1C[C@H](C)[C@@H](CN(C)CC2CC2)Oc2ccc(N(C)C)cc2CC1=O	/	/	0[16.7 µM]	/	/	-5
CCN(CC)c1ccc2nc3ccc(N)cc3[n+](-c3ccccc3)c2c1	10	-10	72*	1	-4	-2
COc1ccccc1NC(=O)c1ccc(NC(=O)COC(=O)C(C)C)cc1	4	-4	-5	0	6	/
Cc1ccc(S(=O)(=O)N(C)C[C@H]2Oc3ccc(NC(=O)Cc4ccccc4)cc3CC(=O)N([C@H](C)CO)C[C@H]2C)cc1	/	/	30[16.7 µM]	/	/	1
CCCCNc1c(-c2ccc(-c3ccc(C(C)=O)cc3)c(OC)c2)nc2cc(C)ccn12	-72	72*	-8	-6	3	-2
C[C@@H]1CCCCO[C@H](CN(C)Cc2ccncc2)[C@@H](C)CN([C@@H](C)CO)C(=O)c2cc(NC(=O)CCCN(C)C)ccc2O1	/	/	2[16.7 µM]	/	/	/
COc1ccc(S(=O)(=O)Nc2ccc3c(c2)CC(=O)N([C@H](C)CO)C[C@H](C)[C@H](CN(C)S(=O)(=O)c2ccccc2)O3)cc1	/	/	84*[16.7 µM]	/	/	-1
COCC(=O)Nc1ccc2c(c1)[C@H]1C[C@@H](CC(=O)NCc3cc(F)ccc3F)O[C@@H](CO)[C@H]1O2	/	/	/	/	/	5
O=C(C[C@@H]1C[C@@H]2c3cc(NC(=O)C4CCC4)ccc3O[C@@H]2[C@@H](CO)O1)NCC(F)(F)F	/	/	90*[16.7 µM]	/	/	0
SMILES	SR-BI uptake up	SR-BI DiI inh	Env fusion inh	Glyco luc inh	Rtt109 Vps75	PglD DTNB
O=[N+]([O-])c1cc([N+](=O)[O-])c(Oc2cccc(Cl)c2Cl)cc1NN1CCCCC1	-17	17	42	-7	-11	-1
COc1ccc(S(=O)(=O)Nc2ccc3c(c2)C(=O)N([C@H](C)CO)C[C@@H](C)[C@@H](CN(C)C(=O)NC(C)C)OCCCC[C@@H](C)O3)cc1	/	/	11[16.7 µM]	/	/	1
O=C(CC1SC(=Nc2ccccc2)N(CCO)C1=O)Nc1ccccc1 (centres undefined)	-26	26	-9	1	?	/
CCCCCc1ccc(-c2ccc(=O)[nH]n2)cc1	14	-14	50	2	-3	-4
C[C@H]1CN([C@@H](C)CO)C(=O)Cc2cc(N(C)C)ccc2O[C@H]1CN(C)CC1CC1	/	/	59*[16.7 µM]	/	/	5
COc1ccc(S(=O)(=O)N(C)C[C@H]2Oc3ccc(NS(=O)(=O)c4ccccc4)cc3CC(=O)N([C@H](C)CO)C[C@H]2C)cc1	/	/	6[16.7 µM]	/	/	-2
Cc1[nH]c2ccccc2c1SCC(=O)N1CCCc2ccccc21	-14	14	69*	-2	8	5
CCNC(=O)[C@@H]1[C@@H](CO)[C@@H]2Cn3c(ccc(-c4ccccc4)c3=O)[C@H]1N2Cc1cccnc1	/	/	/	/	/	5
CSc1ncccc1C(=O)Nc1nc2c(C)cccc2s1	-73	73*	-22	0	6	/
NC(=S)N/N=C/c1c(O)ccc2ccccc12	/	/	50	11	9	/
Cc1cc(C)cc(SCc2noc(C(=O)NCc3ccccc3)c2C(=O)NCc2ccccc2)c1	35	-35	64*	-3	2	0
CN(C)CC(=O)Nc1ccc2c(c1)[C@@H]1C[C@@H](CC(=O)NCCc3ccccc3)O[C@H](CO)[C@@H]1O2	/	/	-14[16.7 µM]	/	/	-1
Cc1ccc(C(=O)NC(=S)Nc2ccc(-c3cc4ccccc4oc3=O)cc2)c(C)c1	-82	82*	/	1	-6	-8
O=C(Cn1cc(C(=O)c2cccs2)c2ccccc21)NCC1CCCO1 (centres undefined)	-19	19	-40	2	1	-1
COc1ccc(NC(=O)Nc2ccc3c(c2)CC(=O)N([C@H](C)CO)C[C@@H](C)[C@H](CN(C)C(=O)Nc2ccccc2)O3)cc1	-70	70*	-2	0	15	3
CCCN(CCC)c1nc(N)nc(-c2cc(Cl)ccc2OC)n1	-82	82*	/	2	23	/

Screening data: PubChem, Broad Institute
